The source of these data is ChEMBL document CHEMBL4339190, “2,6-Disubstituted imidazo[2,1-b][1,3,4]thiadiazole derivatives as potent staphylococcal biofilm inhibitors” (Eur J Med Chem, 2019).

Each structure is given as a SMILES string. Calls of active or inactive are those of the source. The calls are words filed in the database; no cut-off is given here. Some results are limits rather than exact numbers.

Series [1] has as its system Pseudomonas aeruginosa. Nature of the series: Antimicrobial activity against Pseudomonas aeruginosa ATCC 15442 assessed as growth inhibition of planktonic forms incubated for 24 hrs. The format is organism-based. The note with it: in vitro. In a few lines: (§1)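 Broth microdilution in tryptic soy broth. Two-fold series 100 to 0.75 μg/mL made from a 1 mg/mL stock in 0.9% NaCl. Inoculum ~10⁶ cfu/mL taken from a 24 h culture, 37 °C 24 h.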

The test system of series [2] is Staphylococcus aureus. Nature of the series: Antimicrobial activity against Staphylococcus aureus ATCC 25923 assessed as growth inhibition of planktonic forms incubated for 24 hrs. The format is organism-based. The note with it: in vitro. In a few lines: as §1
Series [3] relates to Staphylococcus epidermidis. Nature of the series: Antibiofilm activity against Staphylococcus epidermidis ATCC 12228 incubated for 24 hrs by crystal violet-staining based assay. The class given is functional. In a few lines: (§2)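 Biofilm prevention: 0.5 McFarland inoculum (2.5 µL) in 100 µL TSB with 2% w/v glucose, compound present from the start over 100–0.1 µg/mL, 37 °C 24 h. Washed with PBS, stained 0.1% w/v crystal violet 30 min, eluted with 33% v/v acetic acid, read at 570 nm. BIC50 (50% inhibition versus untreated control) derived by linear regression; triplicate, repeated at least twice.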

Series [4] deals with Escherichia coli. Nature of the series: Antibiofilm activity against Escherichia coli ATCC 25922 assessed as inhibition of biofilm formation at 100 ug/ml incubated for 24 hrs by crystal violet-staining based assay. The format is functional. To be noted: ATCC 25922, 24 h.
The subject of series [5] is Staphylococcus aureus. Nature of the series: Antibiofilm activity against Staphylococcus aureus ATCC 6538 incubated for 24 hrs by crystal violet-staining based assay. The class given is functional. In a few lines:
as §2

In series [6] the test system is Staphylococcus epidermidis. Nature of the series: Antimicrobial activity against Staphylococcus epidermidis ATCC 12228 assessed as growth inhibition of planktonic forms incubated for 24 hrs. The format is organism-based. To be noted: in vitro. In a few lines: as §1
For series [7], the system named is Escherichia coli. Nature of the series: Antimicrobial activity against Escherichia coli ATCC 25922 assessed as growth inhibition of planktonic forms incubated for 24 hrs. The class given is organism-based. The note with it: in vitro. In a few lines:
as §1

The subject of series [8] is Pseudomonas aeruginosa. Nature of the series: Antibiofilm activity against Pseudomonas aeruginosa ATCC 15442 assessed as inhibition of biofilm formation at 100 ug/ml incubated for 24 hrs by crystal violet-staining based assay. The class given is functional. The note with it: ATCC 15442, 24 h.
Series [9] concerns Staphylococcus aureus. Nature of the series: Antimicrobial activity against Staphylococcus aureus ATCC 6538 assessed as growth inhibition of planktonic forms incubated for 24 hrs. The class given is organism-based. To be noted: in vitro. In a few lines: as §1
The test system of a further series is Bacteria. Nature of the series: Inhibition of recombinant bacterial SrtA at 100 uM using 5-FAM/QXL 520 Sortase as substrate preincubated for 10 mins followed by substrate addition and measured every 5 mins for 60 mins by fluorescence assay. In a few lines: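 FRET kit assay: 2.5 µg/ml recombinant SrtA, 4 µM fluorescent peptide substrate, compound at 100 µM in 1% DMSO. Compound and enzyme added first, then substrate. Fluorescence (Ex/Em 490/520 nm) recorded every 5 min for 60 min. Substrate without enzyme served as negative control and 4-(hydroxymercuri)benzoic acid as positive control.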

Series [10] relates to Staphylococcus aureus. Nature of the series: Antibiofilm activity against 24 hrs preformed biofilm of Staphylococcus aureus ATCC 25923 assessed as dispersion of bacteria incubated for 24 hrs by crystal violet-staining based assay. The format is functional, organism-based. The note with it: ATCC 25923, 24 h. In a few lines: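 Preformed biofilm: 0.5 McFarland suspension (2.5 µl) grown 24 h in TSB with 2% w/v glucose. Wells washed twice with PBS and refilled with fresh TSB, then compound added at graded concentrations starting at or above the planktonic MIC. Incubated a further 24 h at 37 °C, washed, heat-fixed 60 °C 1 h, 0.1% crystal violet 30 min, dye solubilized, A540. Percent inhibition versus untreated growth control; triplicate, repeated at least twice.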

In series [11] the test system is Staphylococcus aureus. Nature of the series: Antibiofilm activity against Staphylococcus aureus ATCC 25923 incubated for 24 hrs by crystal violet-staining based assay. The class given is functional. In a few lines: as §2

For the molecule `Br.COc1ccc(OC)c(-c2cn3nc(-c4c[nH]c5ccccc45)sc3n2)c1`, the MIC (in the series with Pseudomonas aeruginosa [1]; in the series with Staphylococcus aureus [2]; in series [6]; in the series with Escherichia coli [7]; in the series with Staphylococcus aureus [9]) was over 100 µg/mL in each case. Further, the MBIC50 in [3] was found to be 29.9 µM; in the series with Staphylococcus aureus [5], 18.5 µM; with Staphylococcus aureus [11] it was 1.2 µM. Besides, the inhibition result (in series [3]; in the series on Staphylococcus aureus [5]; in the series with Staphylococcus aureus [11]) was “Dose-dependent effect” each time. Moreover, the inhibition at 100 µg/mL in the series with Escherichia coli [4] and with Pseudomonas aeruginosa [8] was under 15% in each case. In addition, the inhibition (commonly the percentage by which the read-out fell short of the control) in the series with Bacteria is “inactive”. Besides, in the series on Staphylococcus aureus [10], the IC50 (as a rule, the point on the concentration scale where inhibition reaches its midpoint) worked out at 142 µg/mL. Also, the MBIC90 with Staphylococcus aureus [11] came out at 36.5 µg/mL.
